Experimental data taken from ChEMBL document CHEMBL2151038, “Synthesis, characterization and biological evaluation of some novel 2,4-thiazolidinediones as potential cytotoxic, antimicrobial and antihyperglycemic agents” (Bioorg Med Chem Lett, 2012).
≈ marks a conversion by molar mass, not a printed value.

Assays:
[1] = tested on: Aspergillus niger; assay: Antifungal activity against Aspergillus niger NCIM 548 after 48 hrs by NCCLS agar well diffusion method; assay type: functional; conditions: NCIM 548, 48 h
Outline: (§1)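 Spore suspensions in sterile distilled water adjusted to 10⁶ CFU/mL, 0.1 mL spread on potato-dextrose agar. 6 mm wells received 0.1 mL compound in 1% DMSO (final 16–512 µg/mL). Controls: 1% DMSO and ketoconazole (16 µg/mL). Triplicate plates, 48 h at 28 ± 0.2 °C. MIC = lowest concentration completely inhibiting growth.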

[2] = tested on: Penicillium chrysogenum; assay: Antifungal activity against Penicillium chrysogenum NCIM 738 after 48 hrs by NCCLS agar well diffusion method; assay type: functional; conditions: NCIM 738, 48 h; outline: as §1
[3] = tested on: Candida albicans; assay: Antifungal activity against Candida albicans NCIM 3102 after 48 hrs by NCCLS agar well diffusion method; assay type: functional; conditions: NCIM 3102, 48 h; outline: as §1
[4] = tested on: Aspergillus oryzae; assay: Antifungal activity against Aspergillus oryzae NCIM 643 after 48 hrs by NCCLS agar well diffusion method; assay type: functional; conditions: NCIM 643, 48 h; outline: as §1
[5] = tested on: Klebsiella pneumoniae; assay: Antibacterial activity against Klebsiella pneumoniae NCIM 5082 after 24 hrs by NCCLS agar well diffusion method; assay type: functional; conditions: NCIM 5082, 24 h
Outline: (§2)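 Nutrient agar seeded with 0.1 mL bacterial suspension (10⁵ CFU/mL in 0.85% saline). 6 mm wells filled with 0.1 mL compound. Plates in triplicate, 37 ± 0.5 °C for 24 h. MIC = lowest concentration giving complete growth inhibition.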

[6] = tested on: Bacillus subtilis; assay: Antibacterial activity against Bacillus subtilis NCIM 2063 after 24 hrs by NCCLS agar well diffusion method; assay type: functional; conditions: NCIM 2063, 24 h; outline: as §2
[7] = tested on: Micrococcus luteus; assay: Antibacterial activity against Micrococcus luteus NCIM 2155 after 24 hrs by NCCLS agar well diffusion method; assay type: functional; conditions: NCIM 2155, 24 h; outline: as §2
[8] = tested on: Artemia salina; assay: Cytotoxicity in brine shrimps larvae assessed as mortality after 24 hrs; assay type: functional; conditions: read-out: ED50 (the source's name)
Outline: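 Artemia salina nauplii hatched 38 h under constant aeration in sterile brine (sea salt 38 g/L, pH 8.5 with 1 N NaOH). Ten nauplii per vial were exposed to a range of compound concentrations at 37 °C for 24 h under incandescent light, alongside vehicle-treated controls. Survivors were counted, % lethality was taken from mean survivors versus control, and ED50 came from probit analysis.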

[9] = tested on: Proteus vulgaris; assay: Antibacterial activity against Proteus vulgaris NCIM 2813 after 24 hrs by NCCLS agar well diffusion method; assay type: functional; conditions: NCIM 2813, 24 h; outline: as §2
[10] = tested on: Rattus norvegicus; assay: Antihyperglycemic activity in po dosed streptozotocin-induced type 2 diabetic Wistar albino rat assessed as reduction in plasma glucose level by glucometer; assay type: functional, organism-based
Outline: (§3)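 Wistar albino rats of either sex, 150–200 g, fasted 16 h. Diabetes induced by nicotinamide 150 mg/kg, then STZ 65 mg/kg in citrate buffer pH 4.5. Glucose confirmed after 48 h. Groups of six. Oral dosing as 0.25% sodium CMC suspension at 10, 30 or 50 mg/kg. Rosiglitazone was the reference. Retro-orbital plasma glucose measured by glucometer before dosing and at 1, 2, 4, 6, 8, 12 and 24 h. Results as mean ± SEM, compared by ANOVA, t-test and Dunnett's test.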

[11] = tested on: Bacillus pumilus; assay: Antibacterial activity against Bacillus pumilus NCIM 2327 after 24 hrs by NCCLS agar well diffusion method; assay type: functional; conditions: NCIM 2327, 24 h; outline: as §2
[12] = Toxicity in mouse assessed as changes in vital functions; assay type: organism-based; conditions: in vivo
[13] = tested on: Escherichia coli; assay: Antibacterial activity against Escherichia coli NCIM 2065 after 24 hrs by NCCLS agar well diffusion method; assay type: functional; conditions: NCIM 2065, 24 h; outline: as §2
[14] = tested on: Rattus norvegicus; assay: Antihyperglycemic activity in streptozotocin-induced type 2 diabetic Wistar albino rat assessed as reduction in plasma glucose level at 30 mg/kg, po by glucometer; assay type: functional; outline: as §3
[15] = tested on: Rattus norvegicus; assay: Antihyperglycemic activity in streptozotocin-induced type 2 diabetic Wistar albino rat assessed as reduction in plasma glucose level at 10 mg/kg, po by glucometer; assay type: functional; outline: as §3
[16] = tested on: Rattus norvegicus; assay: Antihyperglycemic activity in streptozotocin-induced type 2 diabetic Wistar albino rat assessed as reduction in plasma glucose level at 50 mg/kg, po by glucometer; assay type: functional; outline: as §3
[17] = tested on: Pseudomonas aeruginosa; assay: Antibacterial activity against Pseudomonas aeruginosa NCIM 2036 after 24 hrs by NCCLS agar well diffusion method; assay type: functional; conditions: NCIM 2036, 24 h; outline: as §2
[18] = tested on: Staphylococcus aureus; assay: Antibacterial activity against Staphylococcus aureus NCIM 2079 after 24 hrs by NCCLS agar well diffusion method; assay type: functional; conditions: NCIM 2079, 24 h; outline: as §2

Compound: CC(=O)N1CCN(c2ccc(OCC3COC(Cn4ccnc4)(c4ccc(Cl)cc4Cl)O3)cc2)CC1 (stereo not given) [KETOCONAZOLE]
- MIC [1]: 16 µg/mL (≈ 30.1 µM)
- MIC [2]: 16 µg/mL (≈ 30.1 µM)
- MIC [3]: 16 µg/mL (≈ 30.1 µM)
- MIC [4]: 16 µg/mL (≈ 30.1 µM)

Compound: COc1ccc(C(=O)/C=C/c2ccc(/C=C3\SC(=O)NC3=O)cc2)cc1
- MIC [5]: 64 µg/mL (≈ 175 µM)
- MIC [6]: 64 µg/mL (≈ 175 µM)
- MIC [7]: 64 µg/mL (≈ 175 µM)
- EC50 [8]: 16.2 µg/mL (≈ 44.4 µM)
- MIC [9]: 64 µg/mL (≈ 175 µM)
- Activity [10]: Dose-dependent effect
- MIC [1]: 128 µg/mL (≈ 350 µM)
- MIC [11]: 64 µg/mL (≈ 175 µM)
- MTD [12]: 2000 mg/kg
- MIC [2]: 128 µg/mL (≈ 350 µM)
- MIC [13]: 32 µg/mL (≈ 87.6 µM)
- Activity [14]: 37.04 mg/dL
- Activity [15]: 33.88 mg/dL
- Activity [16]: 48.71 mg/dL
- MIC [17]: 64 µg/mL (≈ 175 µM)
- MIC [3]: 128 µg/mL (≈ 350 µM)
- MIC [18]: 32 µg/mL (≈ 87.6 µM)
- MIC [4]: 128 µg/mL (≈ 350 µM)

Compound: O=C1NC(=O)/C(=C/c2ccc(/C=C/C(=O)c3cccnc3)cc2)S1
- MIC [5]: 128 µg/mL (≈ 381 µM)
- MIC [6]: 128 µg/mL (≈ 381 µM)
- MIC [7]: 128 µg/mL (≈ 381 µM)
- EC50 [8]: 31.4 µg/mL (≈ 93.4 µM)
- MIC [9]: 256 µg/mL (≈ 761 µM)
- Activity [10]: Dose-dependent effect
- MIC [1]: 256 µg/mL (≈ 761 µM)
- MIC [11]: 128 µg/mL (≈ 381 µM)
- MTD [12]: 2000 mg/kg
- MIC [2]: 256 µg/mL (≈ 761 µM)
- MIC [13]: 128 µg/mL (≈ 381 µM)
- Activity [14]: 27.86 mg/dL
- Activity [15]: 19.04 mg/dL
- Activity [16]: 31.81 mg/dL
- MIC [17]: 128 µg/mL (≈ 381 µM)
- MIC [3]: 128 µg/mL (≈ 381 µM)
- MIC [18]: 128 µg/mL (≈ 381 µM)
- MIC [4]: 128 µg/mL (≈ 381 µM)

Compound: Nc1ccc(C(=O)/C=C/c2ccc(/C=C3\SC(=O)NC3=O)cc2)cc1
- MIC [5]: 128 µg/mL (≈ 365 µM)
- MIC [6]: 128 µg/mL (≈ 365 µM)
- MIC [7]: 256 µg/mL (≈ 731 µM)
- EC50 [8]: 28.8 µg/mL (≈ 82.2 µM)
- MIC [9]: 256 µg/mL (≈ 731 µM)
- Activity [10]: Dose-dependent effect
- MIC [1]: 128 µg/mL (≈ 365 µM)
- MIC [11]: 128 µg/mL (≈ 365 µM)
- MTD [12]: 2000 mg/kg
- MIC [2]: 256 µg/mL (≈ 731 µM)
- MIC [13]: 128 µg/mL (≈ 365 µM)
- Activity [14]: 24.72 mg/dL
- Activity [15]: 21.34 mg/dL
- Activity [16]: 29.87 mg/dL
- MIC [17]: 64 µg/mL (≈ 183 µM)
- MIC [3]: 128 µg/mL (≈ 365 µM)
- MIC [18]: 128 µg/mL (≈ 365 µM)
- MIC [4]: 128 µg/mL (≈ 365 µM)

Compound: COc1cc([C@@H]2c3cc4c(cc3[C@H](O)[C@H]3COC(=O)[C@H]23)OCO4)cc(OC)c1OC [PODOFILOX]
- EC50 [8]: 3.61 µg/mL (≈ 8.71 µM)

Compound: O=C1NC(=O)/C(=C/c2ccc(/C=C/C(=O)c3cccs3)cc2)S1
- MIC [5]: 16 µg/mL (≈ 46.9 µM)
- MIC [6]: 32 µg/mL (≈ 93.7 µM)
- MIC [7]: 32 µg/mL (≈ 93.7 µM)
- EC50 [8]: 4 µg/mL (≈ 11.7 µM)
- MIC [9]: 64 µg/mL (≈ 187 µM)
- Activity [10]: Dose-dependent effect
- MIC [1]: 32 µg/mL (≈ 93.7 µM)
- MIC [11]: 16 µg/mL (≈ 46.9 µM)
- MTD [12]: 2000 mg/kg
- MIC [2]: 32 µg/mL (≈ 93.7 µM)
- MIC [13]: 32 µg/mL (≈ 93.7 µM)
- Activity [14]: 11.66 mg/dL
- Activity [16]: 13.71 mg/dL
- MIC [17]: 32 µg/mL (≈ 93.7 µM)
- MIC [3]: 32 µg/mL (≈ 93.7 µM)
- MIC [18]: 32 µg/mL (≈ 93.7 µM)
- MIC [4]: 32 µg/mL (≈ 93.7 µM)

Compound: CN(CCOc1ccc(CC2SC(=O)NC2=O)cc1)c1ccccn1 (stereo not given) [ROSIGLITAZONE]
- Activity [14]: 14.83 mg/dL
- Activity [15]: 38.57 mg/dL
- Activity [16]: 12.74 mg/dL

Compound: O=C1NC(=O)/C(=C/c2ccc(/C=C/C(=O)c3ccccc3O)cc2)S1
- MIC [5]: 512 µg/mL (≈ 1460 µM)
- MIC [6]: 512 µg/mL (≈ 1460 µM)
- MIC [7]: 512 µg/mL (≈ 1460 µM)
- EC50 [8]: 41.4 µg/mL (≈ 118 µM)
- MIC [9]: 512 µg/mL (≈ 1460 µM)
- Activity [10]: Dose-dependent effect
- MIC [1]: 512 µg/mL (≈ 1460 µM)
- MIC [11]: 512 µg/mL (≈ 1460 µM)
- MTD [12]: 2000 mg/kg
- MIC [2]: 512 µg/mL (≈ 1460 µM)
- MIC [13]: 256 µg/mL (≈ 729 µM)
- Activity [16]: 14.44 mg/dL
- MIC [17]: 256 µg/mL (≈ 729 µM)
- MIC [3]: 512 µg/mL (≈ 1460 µM)
- MIC [18]: 256 µg/mL (≈ 729 µM)
- MIC [4]: 512 µg/mL (≈ 1460 µM)
